Most compounds without a hit are left out; they make up all but 2.3% or so of the library.
TAAR1 antagonist: human TAAR1 antagonism; Q96RJ0; CHO RD-HGA16 TAAR1, Fluo-8 calcium fluorescence, antagonist; inhibition, % at 3 µM; actives 1.5% (n = 360,000);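 active = inhibition above a per-plate cutoff, the mean inhibition of test compounds on that plate plus 3 SD, cut at about 49% in these data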;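 note: 0% = DMSO plus EC80 beta-PEA response and 100% = DMSO alone without agonist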
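Material: RD-HGA16 CHO cells with stable hTAAR1 and Gα16; Dosing: single nominal final test compound concentration of 3 µM; Schedule: seeding 17-24 h prior, 75-min 37 °C, 30-min RT dye loading; Detection: kinetic Fluo-8 calcium fluorescence measurement; Measure: % inhibition from peak post-agonist over basal fluorescence ratio; Benchmarks: vehicle and agonist controls.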
TAAR1 ag: agonists of human TAAR1 | Q96RJ0 | actives 0.99% (n = 360,000) | CHO RD-HGA16 TAAR1, Fluo-8 calcium fluorescence; vehicle wells 0%, saturating PEA agonist 100% | activation, % at 3 µM;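 active = activation above the mean activation of all test compounds in the run plus 3 SD, cut at about 38% in these data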
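System: CHO-derived RD-HGA16 cells with stable Gα16 and human TAAR1. Times: 17-24 h plating, Fluo-8 75 min 37 °C, 30 min RT. Measured by: calcium-sensitive Fluo-8 signal, excitation 470-495, emission 515-575 nm. Read-out basis: % activation relative to PEA EC100 response. Control set: DMSO and PEA EC100. Repeats: no replicates (n 1).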
V1aR counter: counter-screen for oxytocin receptor agonists: human V1a receptor agonists; activation, % at 3 µM; CHO-V1R cells, Fluo-8 calcium fluorescence, agonist mode; 0% DMSO, 100% 3 nM vasopressin; P37288; actives 0.25% (n = 320,000);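 active = activation above the mean activation of all tested compounds plus 3 SD, per screening run, cut at about 20% in these data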;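 note: signal is peak over basal fluorescence ratio across a 100 second FLIPR read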
Target sequence (P37288 whole entry, looked up): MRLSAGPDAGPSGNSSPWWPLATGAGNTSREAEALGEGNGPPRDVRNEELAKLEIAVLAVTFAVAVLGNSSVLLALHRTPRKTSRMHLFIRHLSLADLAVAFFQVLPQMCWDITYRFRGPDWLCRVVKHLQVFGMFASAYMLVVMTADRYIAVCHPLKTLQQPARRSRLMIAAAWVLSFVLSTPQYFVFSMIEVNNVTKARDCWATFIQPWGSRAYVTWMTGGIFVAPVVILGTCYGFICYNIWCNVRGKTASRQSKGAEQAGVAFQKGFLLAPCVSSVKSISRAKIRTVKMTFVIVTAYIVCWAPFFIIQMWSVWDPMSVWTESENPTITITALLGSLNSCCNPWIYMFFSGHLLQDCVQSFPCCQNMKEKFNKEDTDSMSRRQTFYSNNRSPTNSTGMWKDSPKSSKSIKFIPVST
OXTR potentiator: potentiates the human oxytocin receptor response | P30559 | CHO-OTR cells, Fluo-8 calcium fluorescence, potentiator mode; 0% = oxytocin EC15, 100% = EC100 | activation, % at 3 µM | actives 0.061% (n = 320,000);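 active = activation above that plate's cutoff, the mean activation of tested compounds plus 3 SD, cut at about 6.6% in these data, passing the limit was not always enough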;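 note: 100% uses oxytocin at 75 nM as the full agonist control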
Target sequence (P30559 whole entry, looked up): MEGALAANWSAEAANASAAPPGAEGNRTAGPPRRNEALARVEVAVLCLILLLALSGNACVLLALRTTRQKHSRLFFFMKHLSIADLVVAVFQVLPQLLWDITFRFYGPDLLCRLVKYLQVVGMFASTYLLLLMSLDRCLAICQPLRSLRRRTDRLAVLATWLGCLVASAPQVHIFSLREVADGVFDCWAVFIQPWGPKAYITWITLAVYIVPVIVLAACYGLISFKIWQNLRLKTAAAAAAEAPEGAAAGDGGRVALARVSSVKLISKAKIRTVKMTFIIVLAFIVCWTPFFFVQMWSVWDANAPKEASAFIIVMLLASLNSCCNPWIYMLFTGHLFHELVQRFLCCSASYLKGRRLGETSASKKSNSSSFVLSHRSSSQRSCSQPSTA
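Dosing: Single dose, 3.0 µM nominal final compound concentration | Material: Human OTR in CHO cells | Technique: Kinetic Fluo-8 calcium fluorescence | Benchmarks: EC15 oxytocin alone as 0%, 75 nM oxytocin as 100% | Probe or stimulus: Oxytocin at about EC15, sub-maximal agonist stimulus | Incubation: Compound 6 min at room temperature before oxytocin, 100 s read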
OXTR agonist: agonists of human oxytocin receptor | activation, % at 3 µM | P30559 | AID 2435 | actives 0.32% (n = 320,000) | CHO-OTR cells, Fluo-8 calcium fluorescence; normalized: DMSO 0%, oxytocin 100%;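 active = activation above the mean of all tested compounds plus 3 SD, cutoff set per screening run, cut at about 20% in these data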;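 note: peak over basal fluorescence ratio from a 100 s FLIPR kinetic read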
TAAR1 nonsel count: counter-screen for TAAR1 antagonists: nonselective antagonists; shares compounds with TAAR1 antagonist; counterscreen cell line, calcium fluorescence, antagonist mode; AID 651780; actives 77% (n = 2,400); inhibition, % at 3 µM; in the data active = inhibition above about 22%;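 note: CHO-Ga16 host cells stimulated with ATP at an EC80 level; 0% = agonist EC80 plus vehicle and 100% = vehicle without agonist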
TAAR1 antag conf: confirmation of human TAAR1 antagonists. actives 40% (n = 2,400). shares compounds with TAAR1 antagonist. TAAR1-expressing cells, fluorescence antagonist read-out. inhibition, % at 3 µM. AID 651785; in the data active = inhibition above about 49%;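 note: CHO-Ga16 host cells challenged with agonist PEA near its EC80; 0% = agonist at EC80 plus vehicle and 100% = vehicle with no agonist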
Ga16 nonsel ag: counter-screen for TAAR1 antagonists: nonselective Ga16 agonists | actives 18% (n = 2,400) | activation, % at 3 µM | Ga16-expressing cells, calcium fluorescence, agonist counterscreen | AID 651953 | shares compounds with TAAR1 antagonist; in the data active = activation above about 12%;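 note: 0% = vehicle wells and 100% = saturating stimulus response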
TAAR1 ag counter: activates human TAAR1 in antagonist counter-screen | shares compounds with TAAR1 antagonist | hTAAR1 cell line, fluorescence activation, agonist mode | activation, % at 3 µM | actives 2% (n = 2,400); in the data active = activation above about 37%;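 note: CHO cells stably expressing TAAR1 with calcium dye readout; 0% = DMSO vehicle and 100% = full agonist response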
An asterisk follows results filed as active; . = no result shown.

SMILES | TAAR1 antagonist | TAAR1 ag | V1aR counter | OXTR potentiator | OXTR agonist | TAAR1 nonsel count | TAAR1 antag conf | Ga16 nonsel ag | TAAR1 ag counter
COc1cccc(C2NC(=S)N(Cc3ccccc3)C(C)=C2C(C)=O)c1 (centres undefined) | 3 | -1 | . | . | . | . | . | . | .
O=C(NCCCc1ccccc1)c1cccc(NC(=O)C2CCCC2)c1 | 22 | 8 | . | . | . | . | . | . | .
Cc1ccc(S(=O)(=O)Cn2nnnc2C(C(C)C)N2CCC(O)CC2)cc1 (centres undefined) | 12 | 1 | 1 | -3 | 2 | . | . | . | .
C=CC[C@@H](CC(=O)N(CCO)Cc1ccccc1)C(=O)NC[C@@H](OC(=O)[C@@H](CC=C)CC(=O)OC(C)(C)C)c1ccccc1 | 59* | 17 | 0 | -7 | -2 | 29* | 39 | 8 | 10
Cc1cc(C(F)F)n2nc(C(=O)Nc3cccc(S(=O)(=O)N4CCOCC4)c3)nc2n1 | 6 | 1 | 0 | 3 | 0 | . | . | . | .
COc1ccc(CCNC(=O)c2cc(-c3cc(Cl)ccc3O)n[nH]2)cc1OC | 61* | 14 | 16 | -9 | 6 | 39* | 54* | 13* | 15
CCS(=O)(=O)N1Cc2ccccc2CC1C(=O)Nc1nnc(SCc2ccc(C#N)cc2)s1 (centres undefined) | 68* | 26 | 3 | -15 | 5 | 34* | 56* | 12* | 13
O=S(=O)(c1cccc(-c2n[nH]c(=S)o2)c1)N1CCOCC1 | -11 | 0 | -1 | 1 | 0 | . | . | . | .
Clc1ccc(-c2ccnc3nc(N4CCOCC4)nn23)c(Cl)c1 | -24 | 3 | . | . | . | . | . | . | .
COCCN1CCN(C(=O)C2CCC(=O)N(CCc3ccccc3)C2)CC1 (centres undefined) | -3 | 1 | 0 | -13 | 0 | . | . | . | .
C#CCN(C[C@H]1[C@H](OC(=O)NCc2ccco2)[C@H](OC(=O)NCc2ccco2)C[C@@H](C(=O)OC)[C@H]1C(=O)OC)S(=O)(=O)c1ccc(C)cc1 | 24 | 6 | . | . | . | . | . | . | .
N#CCc1ccccc1C(=O)OCC(=O)N(Cc1ccccc1)Cc1ccccc1 | 64* | 14 | 2 | -7 | 1 | 29* | 51* | 6 | 4
COc1cccc(OC)c1C(=O)NC(=S)N1CCN(c2ccc(C(F)(F)F)cc2[N+](=O)[O-])CC1 | 81* | 15 | 4 | -15 | 0 | 31* | 51* | 7 | 5
CN(Cc1ccccc1)S(=O)(=O)c1ccc(NS(=O)(=O)Cc2ccccc2)cc1 | 55* | 11 | 7 | -14 | 7 | 35* | 52* | 9 | 6
COc1ccc(NC2CCCCC2NS(=O)(=O)c2ccc(C)cc2)cc1 (centres undefined) | -4 | -3 | -1 | -11 | -2 | . | . | . | .
COc1ccccc1NC(=O)c1ccc(NC(=O)COC(=O)C2(C)CC2(Cl)Cl)cc1 (centres undefined) | 63* | 13 | 1 | -1 | 0 | 29* | 61* | 11 | 8
CC(NC(=O)c1ccc(NC2=NC3CS(=O)(=O)CC3S2)cc1)c1ccccc1 (centres undefined) | -15 | 1 | 0 | -4 | -1 | . | . | . | .
COc1ccc(CC(=O)Nc2ccc(-c3nnc(-c4ccccc4)o3)cc2)cc1OC | . | . | 1 | -1 | 0 | . | . | . | .
O=C(CSc1nnc(-c2ccc(Cl)cc2)n1-c1ccc(Cl)cc1)N/N=C/c1ccco1 | 78* | 13 | 1 | -7 | 0 | 27* | 54* | 8 | 6
COc1cccc(C2Nc3ccccc3C(=O)N2c2ccc(F)cc2)c1O (centres undefined) | -10 | 2 | -1 | -7 | -1 | . | . | . | .
CC(C)N1CCN(c2ccc(OC[C@H]3CO[C@](Cn4cncn4)(c4ccc(Cl)cc4Cl)O3)cc2)CC1 | 70* | 29 | 1 | -12 | 2 | 32* | 49* | 15* | 14
CCOC(=O)C1=C(COC(=O)Cc2ccc(Br)cc2)NC(=O)NC1C (centres undefined) | 69* | 9 | 6 | -12 | 0 | 25* | 39 | 7 | 4
Cc1ccccc1C(=O)N[C@@H](Cc1cccnc1)C(=O)N1CCC[C@H]1C(=O)NC1CCCC1 | 9 | 0 | . | . | . | . | . | . | .
N#Cc1ccc2nc(-c3ccc(CN4CCC(c5nc6ccccc6[nH]5)CC4)cc3)c(-c3ccccc3)nc2c1 | 66* | 15 | . | . | . | 38* | 48 | 11 | 17
Cc1ccccc1C(C(=O)NCc1ccccc1)N(Cc1ccco1)C(=O)c1ccccn1 (centres undefined) | 50* | 21 | 2 | -17 | -1 | 27* | 46 | 8 | 12
SMILES | TAAR1 antagonist | TAAR1 ag | V1aR counter | OXTR potentiator | OXTR agonist | TAAR1 nonsel count | TAAR1 antag conf | Ga16 nonsel ag | TAAR1 ag counter
CN(C(=S)NC(=O)c1ccc(Cl)cc1)C1CCCCC1 | -5 | -2 | -1 | -3 | -1 | . | . | . | .
Cc1cccc(N2CCN(C(=O)CCn3c(=O)[nH]c4ccsc4c3=O)CC2C)c1 (centres undefined) | 60* | 12 | 4 | -14 | 4 | 23* | 45 | 8 | 8
COc1ccc(Cl)cc1N(CC(=O)NCCSc1ccccn1)S(=O)(=O)c1ccccc1 | 58* | 11 | 0 | -9 | 0 | 16 | 32 | 5 | 6
O=C(COC(=O)Cc1c(Cl)cccc1Cl)Nc1ccccc1-c1ccccc1 | 62* | 5 | 0 | -5 | 0 | 22* | 52* | 8 | 13
O=C(Nc1ccn(Cc2c(F)c(F)c(F)c(F)c2F)n1)c1ccc(COc2ccccc2Cl)cc1 | 39 | 11 | 3 | -1 | 3 | . | . | . | .
O=C(c1cc(-c2ccccc2Cl)nc2ccccc12)N1CCN(c2ccccc2O)CC1 | 59* | 14 | -1 | -8 | 1 | 22* | 36 | 7 | 6
C/C(=N\NC(=O)C1CCCC1)c1ccc(NC(=O)C(F)(F)F)cc1 | -6 | 0 | . | . | . | . | . | . | .
COc1ccc(/C=N/Nc2nc(-c3ccc(C)cc3)c(NC(C)=O)s2)cc1 | 51* | 0 | -1 | -4 | -2 | 7 | 42 | 1 | 4
CCOC(=O)CSc1nc2cc(C(=O)N3CCCC3)ccc2c(=O)n1Cc1ccccc1 | 105* | -3 | 0 | -16 | -2 | -2 | -9 | 1 | 1
CCOC(=O)c1c(C)[nH]c(C(=O)OCC(=O)Nc2ccc(Cl)cn2)c1C | 4 | 1 | 0 | -2 | 1 | . | . | . | .
COc1ccc(/C=C2/SC(=O)N(NS(=O)(=O)c3ccccc3)C2=S)cc1OC | 63* | 14 | 0 | 1 | 1 | 29* | 42 | 6 | 3
Cc1ccc(C)c(NC(=O)Nn2cnnc2)c1 | -9 | 1 | 0 | -4 | 0 | . | . | . | .
COc1cc(C(=O)NCc2nnc(SCC(=O)Nc3ccc4c(c3)OCO4)o2)cc(OC)c1OC | 1 | 4 | 0 | -9 | -1 | . | . | . | .
COCCNc1nc(NCc2cccc(OC)c2)c2sccc2n1 | 10 | 5 | . | . | . | . | . | . | .
Cc1ccc(Cl)cc1NC(=O)Nn1cnnc1 | 62* | 1 | 0 | -4 | 0 | 2 | -1 | 0 | 0
